Measurements taken from ChEMBL document CHEMBL1121657, “Effects of 1-arylpyrroles and naphthoflavones upon cytochrome P-450 dependent monooxygenase activities” (J Med Chem, 1981).

Key:
[1] = species on record: Rattus norvegicus; assay: Compound was evaluated for alpha -rate constant, in liver microsomes from 3-methylcholanthrene-exposed rats; conditions: Microsome
Method in brief: (§1)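 Rats (male Sprague-Dawley, 75-125 g) dosed ip with 3MC or βNF, 50 mg/kg in corn oil, on 3 successive days; liver microsomes isolated day 4. 7-Ethoxycoumarin deethylation (2.5-300 μM substrate) measured with inhibitor present; KM and Vmax by Eisenthal–Cornish-Bowden direct linear method. Ki from x-intercept of least-squares KM/Vmax vs [I]; αKi from x-intercept of 1/Vmax vs [I].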

[2] = species on record: Rattus norvegicus; assay: Compound was evaluated for alpha -rate constant, in liver microsomes from beta-naphthoflavone-exposed rats; conditions: Microsome; method in brief: as §1
[3] = species on record: Rattus norvegicus; assay: Michaelis-Menten constant for 7-ethoxycoumarin deethylation in rat liver microsomes exposed to 3-methylcholanthrene at a concentration of 10 nM; conditions: Microsome
[4] = species on record: Rattus norvegicus; assay: Maximum rate constant for 7-ethoxycoumarin deethylation in rat liver microsomes exposed to beta-naphthoflavone at 50 uM; conditions: Microsome
Method in brief: (§2)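 Liver microsomes from male Sprague-Dawley rats given 3MC or βNF ip (50 mg/kg/day, corn oil, 3 days), harvested day 4. NADPH-regenerating system in 0.1 M Tris-HCl pH 7.4. Substrate 2.5-300 μM final. Inhibitor added from methanol stock. Reaction started with 0.375-0.56 mg microsomal protein, run 4 min at 37 °C, stopped with TCA. 7-Hydroxycoumarin fluorescence read at pH 10.3. At least four assays per substrate concentration. KM and Vmax by direct linear method, with distribution-free 95% confidence limits.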

[5] = species on record: Rattus norvegicus; assay: Maximum rate constant for 7-ethoxycoumarin deethylation in rat liver microsomes exposed to 3-methylcholanthrene at concentration of 25 nM; conditions: Microsome
[6] = species on record: Rattus norvegicus; assay: Michaelis-Menten constant for 7-ethoxycoumarin deethylation in rat liver microsomes exposed to beta-naphthoflavone at 27.5 uM; conditions: Microsome; method in brief: as §2
[7] = species on record: Rattus norvegicus; assay: Michaelis-Menten constant for 7-ethoxycoumarin deethylation in rat liver microsomes exposed to beta-naphthoflavone at 5 uM; conditions: Microsome; method in brief: as §2
[8] = species on record: Rattus norvegicus; assay: Maximum rate constant for 7-ethoxycoumarin deethylation in rat liver microsomes exposed to beta-naphthoflavone at 5 uM; conditions: Microsome; method in brief: as §2
[9] = species on record: Rattus norvegicus; assay: Michaelis-Menten constant for 7-ethoxycoumarin deethylation in rat liver microsomes exposed to 3-methylcholanthrene at a concentration of 50 uM; conditions: Microsome; method in brief: as §2
[10] = species on record: Rattus norvegicus; assay: Michaelis-Menten constant for 7-ethoxycoumarin deethylation in rat liver microsomes exposed to 3-methylcholanthrene at a concentration of 25 uM; conditions: Microsome; method in brief: as §2
[11] = species on record: Rattus norvegicus; assay: Michaelis-Menten constant for 7-ethoxycoumarin deethylation in rat liver microsomes exposed to beta-naphthoflavone at 50 uM; conditions: Microsome
Method in brief: (§3)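 Liver microsomes from young male Sprague-Dawley rats (75-125 g) given the inducer ip in corn oil at 50 mg/kg on 3 successive days, microsomes isolated on day 4. 7-Ethoxycoumarin (2.5 to 300 μM final) in 0.1 M Tris-HCl pH 7.4 with NADPH-regenerating system. Reaction started with microsomal protein (0.375-0.56 mg), run 4 min at 37 °C, stopped with TCA. 7-Hydroxycoumarin read fluorometrically at pH 10.3. Inhibitor added from methanol stock, ≥4 assays per condition. KM/Vmax obtained by the Eisenthal–Cornish-Bowden direct linear method with 95% distribution-free confidence limits.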

[12] = Compound was evaluated for inhibition constant, in liver microsomes from beta-naphthoflavone-exposed rats; parameters: species or system Rattus norvegicus, Microsome
[13] = species on record: Rattus norvegicus; assay: Vmax determined by 7-ethoxycoumarin deethylation in the presence by liver microsomes from rats exposed to 3-methylcholanthrene at concentration of 10 nM; conditions: Microsome
[14] = species on record: Rattus norvegicus; assay: Maximum rate constant for 7-ethoxycoumarin deethylation in rat liver microsomes exposed to 3-methylcholanthrene at concentration of 50 nM; conditions: Microsome
[15] = species on record: Rattus norvegicus; assay: Maximum rate constant for 7-ethoxycoumarin deethylation in rat liver microsomes exposed to beta-naphthoflavone at concentration of 27.5 uM; conditions: Microsome; method in brief: as §2
[16] = Compound was evaluated for inhibition constant, in liver microsomes from 3-methylcholanthrene-exposed rats; parameters: species or system Rattus norvegicus, Microsome
[17] = species on record: Rattus norvegicus; assay: Michaelis-Menten constant for 7-ethoxycoumarin deethylation in rat liver microsomes exposed to 3-methylcholanthrene at concentration of 75 nM; conditions: Microsome
[18] = species on record: Rattus norvegicus; assay: Maximum rate constant for 7-ethoxycoumarin deethylation in rat liver microsomes exposed to 3-methylcholanthrene at concentration of 75 nM; conditions: Microsome
[19] = species on record: Rattus norvegicus; assay: Michaelis-Menten constant for 7-ethoxycoumarin deethylation in rat liver microsomes exposed to beta-naphthoflavone at 500 uM; conditions: Microsome; method in brief: as §3
[20] = species on record: Rattus norvegicus; assay: Michaelis-Menten constant for 7-ethoxycoumarin deethylation in rat liver microsomes exposed to 3-methylcholanthrene at concentration of 25 nM; conditions: Microsome
[21] = species on record: Rattus norvegicus; assay: Michaelis-Menten constant for 7-ethoxycoumarin deethylation in rat liver microsomes exposed to 3-methylcholanthrene at concentration of 50 nM; conditions: Microsome
[22] = species on record: Rattus norvegicus; assay: Maximum rate constant for 7-ethoxycoumarin deethylation in rat liver microsomes exposed to beta-naphthoflavone at 500 uM; conditions: Microsome; method in brief: as §2
[23] = species on record: Rattus norvegicus; assay: Maximum rate constant for 7-ethoxycoumarin deethylation in rat liver microsomes exposed to beta-naphthoflavone at 1500 uM; conditions: Microsome; method in brief: as §2
[24] = species on record: Rattus norvegicus; assay: Michaelis-Menten constant for 7-ethoxycoumarin deethylation in rat liver microsomes exposed to beta-naphthoflavone at 1000 nM; conditions: Microsome
[25] = species on record: Rattus norvegicus; assay: Michaelis-Menten constant for 7-ethoxycoumarin deethylation in rat liver microsomes exposed to beta-naphthoflavone at 1500 nM; conditions: Microsome
[26] = species on record: Rattus norvegicus; assay: Maximum rate constant for 7-ethoxycoumarin deethylation in rat liver microsomes exposed to beta-naphthoflavone at 1000 nM; conditions: Microsome
[27] = species on record: Rattus norvegicus; assay: Maximum rate constant for 7-ethoxycoumarin deethylation in rat liver microsomes exposed to beta-naphthoflavone at concentration of 1000 uM; conditions: Microsome; method in brief: as §2
[28] = species on record: Rattus norvegicus; assay: Michaelis-Menten constant for 7-ethoxycoumarin deethylation in rat liver microsomes exposed to exposed to 3-methylcholanthrene at concentration; conditions: Microsome
[29] = species on record: Rattus norvegicus; assay: Compound was evaluated for alpha -rate constant, in liver microsomes from beta-naphthoflavone-exposed rats; competitive inhibition; conditions: Microsome; method in brief: as §1
[30] = species on record: Rattus norvegicus; assay: Maximum rate constant for 7-ethoxycoumarin deethylation in rat liver microsomes exposed to beta-naphthoflavone at concentration of 1500 uM; conditions: Microsome; method in brief: as §2
[31] = species on record: Rattus norvegicus; assay: Maximum rate constant for 7-ethoxycoumarin deethylation in rat liver microsomes exposed to beta-naphthoflavone at concentration of 500 uM; conditions: Microsome; method in brief: as §2
[32] = species on record: Rattus norvegicus; assay: Maximum rate constant for 7-ethoxycoumarin deethylation in rat liver microsomes exposed to 3-methylcholanthrene at concentration of 100 nM; conditions: Microsome
[33] = species on record: Rattus norvegicus; assay: Michaelis-Menten constant for 7-ethoxycoumarin deethylation in rat liver microsomes exposed to 3-methylcholanthrene at concentration of 100 uM; conditions: Microsome; method in brief: as §2
[34] = species on record: Rattus norvegicus; assay: Maximum rate constant for 7-ethoxycoumarin deethylation in rat liver microsomes exposed to 3-methylcholanthrene at concentration of 200 uM; conditions: Microsome, 225 nM, in the assay text read “225 nM” for “200 uM”; method in brief: as §2

Alpha Ki [1] | Alpha Ki [2] | Vmax (pM min-1 mg-1) [5] | Ki [12] | Vmax (pM min-1 mg-1) [14] | Ki [16] | Km [19] | Km [21] | Km [24] | Km [25] | Compound | further results
33 nM | 0.048 µM | 108 | 24 nM | 69 | 17 nM |  |  |  |  | O=c1cc(-c2ccccc2)oc2c1ccc1ccccc12 [ALPHA-NAPHTHOFLAVONE] | Km [3]: 19.6 µM; Vmax (pM min-1 mg-1) [4]: 665; Km [6]: 17 µM; Km [7]: 18.5 µM; Vmax (pM min-1 mg-1) [8]: 1220; Km [9]: 23.4 µM; Km [10]: 17.3 µM; Km [11]: 25.7 µM; Vmax (pM min-1 mg-1) [13]: 137; Vmax (pM min-1 mg-1) [15]: 904
280 nM | 4 µM | 159 | 130 nM | 143 | 26 nM | 33.9 µM | 26.6 µM | 60 µM | 93.2 µM | O=c1cc(-c2ccccc2)oc2ccc3ccccc3c12 [BETA-NAPHTHOFLAVONE] | Km [17]: 39.7 µM; Vmax (pM min-1 mg-1) [18]: 134; Km [20]: 19.2 µM; Vmax (pM min-1 mg-1) [22]: 1200; Vmax (pM min-1 mg-1) [23]: 1000; Vmax (pM min-1 mg-1) [26]: 1100
570 nM |  |  | 190 nM | 153 | 33 nM | 50.3 µM | 22.3 µM | 115 µM | 136 µM | O=c1cc(-c2ccccc2)oc2ccccc12 [FLAVONE] | Vmax (pM min-1 mg-1) [27]: 1370; Km [28]: 62.6 µM; Alpha Ki [29]: Competitive inhibition; Vmax (pM min-1 mg-1) [30]: 1330; Vmax (pM min-1 mg-1) [31]: 1340; Vmax (pM min-1 mg-1) [32]: 149; Km [33]: 35.8 µM; Vmax (pM min-1 mg-1) [34]: 120

Compound | Alpha Ki [1] | Alpha Ki [2] | Vmax (pM min-1 mg-1) [5] | Ki [12] | Vmax (pM min-1 mg-1) [14] | Ki [16] | Km [19] | Km [21] | Km [24] | Km [25] | further results
c1ccc(-c2c[nH]cn2)cc1 | 64000 nM | 75 µM |  |  |  |  |  |  |  |  | 
